Test results from ChEMBL document CHEMBL4229333, “Effects of rigidity on the selectivity of protein kinase inhibitors” (Eur J Med Chem, 2018).

What was measured:
[1] = molecular target: Serine/threonine-protein kinase B-raf (Homo sapiens, UniProt P15056, V600E); experiment: Inhibition of BRAF V600E mutant (unknown origin) after 20 mins by immunoblotting assay
[2] = Apparent permeability from apical to basolateral side in human Caco2 cells in absence of P-gp inhibitor by LC-MS/MS analysis; format: ADME, cell-based; settings: Caco-2
Summary of the method: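 Caco-2 monolayer permeability, measured apical-to-basolateral and basolateral-to-apical. Compound concentrations were quantified by LC-MS/MS, and apparent permeability coefficients (Papp, cm/s) were calculated from them.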

[3] = molecular target: RAC-beta serine/threonine-protein kinase (Homo sapiens) (UniProt P31751); experiment: Inhibition of AKT2 (unknown origin) at 1 uM by mobility shift microfluidics platform based assay relative to control
[4] = molecular target: ALK tyrosine kinase receptor (Homo sapiens) (UniProt Q9UM73); experiment: Inhibition of ALK (unknown origin) at 1 uM by mobility shift microfluidics platform based assay relative to control
[5] = molecular target: Aurora kinase C (Homo sapiens) (UniProt Q9UQB9); experiment: Inhibition of AURORA-C (unknown origin) at 1 uM by mobility shift microfluidics platform based assay relative to control
[6] = molecular target: Serine/threonine-protein kinase BRSK1 (Homo sapiens) (UniProt Q8TDC3); experiment: Inhibition of BRSK1 (unknown origin) at 1 uM by mobility shift microfluidics platform based assay relative to control
[7] = molecular target: Casein kinase I isoform alpha (Homo sapiens) (UniProt P48729); experiment: Inhibition of CK1-alpha1 (unknown origin) at 1 uM by mobility shift microfluidics platform based assay relative to control
[8] = molecular target: Casein kinase I isoform gamma-1 (Homo sapiens) (UniProt Q9HCP0); experiment: Inhibition of CK1-gamma1 (unknown origin) at 1 uM by mobility shift microfluidics platform based assay relative to control
[9] = molecular target: Dual specificity protein kinase CLK2 (Homo sapiens) (UniProt P49760); experiment: Inhibition of CLK2 (unknown origin) at 1 uM by mobility shift microfluidics platform based assay relative to control
Chain of Dual specificity protein kinase CLK2 (Homo sapiens) (P49760 whole entry, looked up): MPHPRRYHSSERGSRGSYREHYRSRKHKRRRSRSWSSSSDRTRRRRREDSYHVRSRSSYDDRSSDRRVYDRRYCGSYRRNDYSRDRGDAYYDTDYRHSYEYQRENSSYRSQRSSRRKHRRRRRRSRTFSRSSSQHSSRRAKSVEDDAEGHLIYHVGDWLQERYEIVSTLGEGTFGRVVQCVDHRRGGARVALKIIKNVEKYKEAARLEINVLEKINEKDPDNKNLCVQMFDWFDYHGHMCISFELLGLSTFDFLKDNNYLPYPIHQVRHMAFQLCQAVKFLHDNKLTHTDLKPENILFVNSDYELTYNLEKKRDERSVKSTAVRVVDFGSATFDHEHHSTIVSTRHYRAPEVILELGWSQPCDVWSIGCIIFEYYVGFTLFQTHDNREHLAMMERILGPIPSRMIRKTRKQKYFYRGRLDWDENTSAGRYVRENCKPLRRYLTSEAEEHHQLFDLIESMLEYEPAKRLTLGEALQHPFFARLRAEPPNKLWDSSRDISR

[10] = molecular target: Dual specificity tyrosine-phosphorylation-regulated kinase 1B (Homo sapiens) (UniProt Q9Y463); experiment: Inhibition of DYRK1B (unknown origin) at 1 uM by mobility shift microfluidics platform based assay relative to control
[11] = molecular target: Dual specificity tyrosine-phosphorylation-regulated kinase 2 (Homo sapiens) (UniProt Q92630); experiment: Inhibition of DYRK2 (unknown origin) at 1 uM by mobility shift microfluidics platform based assay relative to control
Chain of Dual specificity tyrosine-phosphorylation-regulated kinase 2 (Homo sapiens) (Q92630 whole entry): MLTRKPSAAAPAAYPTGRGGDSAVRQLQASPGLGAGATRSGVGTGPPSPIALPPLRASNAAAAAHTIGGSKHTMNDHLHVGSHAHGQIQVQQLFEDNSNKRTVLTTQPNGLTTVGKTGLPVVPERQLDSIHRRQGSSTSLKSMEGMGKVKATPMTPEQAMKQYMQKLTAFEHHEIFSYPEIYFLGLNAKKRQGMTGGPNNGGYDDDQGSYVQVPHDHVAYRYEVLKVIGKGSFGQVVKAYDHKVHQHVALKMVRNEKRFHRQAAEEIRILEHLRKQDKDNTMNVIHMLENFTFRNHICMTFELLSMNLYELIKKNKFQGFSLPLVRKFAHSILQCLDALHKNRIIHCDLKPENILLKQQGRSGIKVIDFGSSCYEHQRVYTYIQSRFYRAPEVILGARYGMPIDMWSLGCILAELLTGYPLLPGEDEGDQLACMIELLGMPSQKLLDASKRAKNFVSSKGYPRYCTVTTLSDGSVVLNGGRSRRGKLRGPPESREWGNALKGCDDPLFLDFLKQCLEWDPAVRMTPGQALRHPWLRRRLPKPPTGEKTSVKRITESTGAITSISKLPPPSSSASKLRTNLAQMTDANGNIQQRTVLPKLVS

[12] = molecular target: Tyrosine-protein kinase Fes/Fps (Homo sapiens) (UniProt P07332); experiment: Inhibition of FES (unknown origin) at 1 uM by mobility shift microfluidics platform based assay relative to control
[13] = molecular target: Fibroblast growth factor receptor 1 (Homo sapiens) (UniProt P11362); experiment: Inhibition of FGFR1 (unknown origin) at 1 uM by mobility shift microfluidics platform based assay relative to control
[14] = molecular target: Vascular endothelial growth factor receptor 1 (Homo sapiens) (UniProt P17948); experiment: Inhibition of FLT1 (unknown origin) at 1 uM by mobility shift microfluidics platform based assay relative to control
[15] = molecular target: Macrophage colony-stimulating factor 1 receptor (Homo sapiens) (UniProt P07333); experiment: Inhibition of FMS (unknown origin) at 1 uM by mobility shift microfluidics platform based assay relative to control
[16] = molecular target: Serine/threonine-protein kinase 10 (Homo sapiens) (UniProt O94804); experiment: Inhibition of LOK (unknown origin) at 1 uM by mobility shift microfluidics platform based assay relative to control
[17] = molecular target: Tyrosine-protein kinase Lyn (Homo sapiens) (UniProt P07948); experiment: Inhibition of LYNA (unknown origin) at 1 uM by mobility shift microfluidics platform based assay relative to control
[18] = molecular target: MAP/microtubule affinity-regulating kinase 4 (Homo sapiens) (UniProt Q96L34); experiment: Inhibition of MARK4 (unknown origin) at 1 uM by mobility shift microfluidics platform based assay relative to control
Chain of MAP/microtubule affinity-regulating kinase 4 (Homo sapiens) (Q96L34 whole entry): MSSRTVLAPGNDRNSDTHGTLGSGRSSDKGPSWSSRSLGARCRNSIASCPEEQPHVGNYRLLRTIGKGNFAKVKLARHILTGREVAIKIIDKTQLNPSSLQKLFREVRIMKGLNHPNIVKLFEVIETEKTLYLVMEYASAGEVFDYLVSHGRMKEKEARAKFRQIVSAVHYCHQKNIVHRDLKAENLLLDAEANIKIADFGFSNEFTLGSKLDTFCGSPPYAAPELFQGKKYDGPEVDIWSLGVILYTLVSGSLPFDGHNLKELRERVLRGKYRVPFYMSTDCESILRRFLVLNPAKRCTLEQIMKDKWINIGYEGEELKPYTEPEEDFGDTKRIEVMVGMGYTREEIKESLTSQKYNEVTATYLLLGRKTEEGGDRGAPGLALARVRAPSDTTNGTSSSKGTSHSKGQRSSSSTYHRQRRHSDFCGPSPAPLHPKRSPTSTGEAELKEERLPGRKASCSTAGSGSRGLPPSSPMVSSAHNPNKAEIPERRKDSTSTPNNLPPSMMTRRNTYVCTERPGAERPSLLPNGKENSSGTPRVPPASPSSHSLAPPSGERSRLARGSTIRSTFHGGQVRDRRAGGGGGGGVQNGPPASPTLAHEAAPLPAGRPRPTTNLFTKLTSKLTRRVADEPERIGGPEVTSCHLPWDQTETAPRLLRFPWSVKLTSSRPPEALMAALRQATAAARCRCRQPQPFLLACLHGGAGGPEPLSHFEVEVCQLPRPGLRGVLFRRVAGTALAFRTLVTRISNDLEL

[19] = molecular target: Dual specificity mitogen-activated protein kinase kinase 1 (Homo sapiens) (UniProt Q02750); experiment: Inhibition of MEK1 (unknown origin) at 1 uM by mobility shift microfluidics platform based assay relative to control
[20] = molecular target: SRSF protein kinase 3 (Homo sapiens) (UniProt Q9UPE1); experiment: Inhibition of MSSK1 (unknown origin) at 1 uM by mobility shift microfluidics platform based assay relative to control
[21] = molecular target: Serine/threonine-protein kinase Nek2 (Homo sapiens) (UniProt P51955); experiment: Inhibition of NEK2 (unknown origin) at 1 uM by mobility shift microfluidics platform based assay relative to control
[22] = molecular target: Serine/threonine-protein kinase Nek9 (Homo sapiens) (UniProt Q8TD19); experiment: Inhibition of NEK9 (unknown origin) at 1 uM by mobility shift microfluidics platform based assay relative to control
Chain of Serine/threonine-protein kinase Nek9 (Homo sapiens) (Q8TD19 whole entry): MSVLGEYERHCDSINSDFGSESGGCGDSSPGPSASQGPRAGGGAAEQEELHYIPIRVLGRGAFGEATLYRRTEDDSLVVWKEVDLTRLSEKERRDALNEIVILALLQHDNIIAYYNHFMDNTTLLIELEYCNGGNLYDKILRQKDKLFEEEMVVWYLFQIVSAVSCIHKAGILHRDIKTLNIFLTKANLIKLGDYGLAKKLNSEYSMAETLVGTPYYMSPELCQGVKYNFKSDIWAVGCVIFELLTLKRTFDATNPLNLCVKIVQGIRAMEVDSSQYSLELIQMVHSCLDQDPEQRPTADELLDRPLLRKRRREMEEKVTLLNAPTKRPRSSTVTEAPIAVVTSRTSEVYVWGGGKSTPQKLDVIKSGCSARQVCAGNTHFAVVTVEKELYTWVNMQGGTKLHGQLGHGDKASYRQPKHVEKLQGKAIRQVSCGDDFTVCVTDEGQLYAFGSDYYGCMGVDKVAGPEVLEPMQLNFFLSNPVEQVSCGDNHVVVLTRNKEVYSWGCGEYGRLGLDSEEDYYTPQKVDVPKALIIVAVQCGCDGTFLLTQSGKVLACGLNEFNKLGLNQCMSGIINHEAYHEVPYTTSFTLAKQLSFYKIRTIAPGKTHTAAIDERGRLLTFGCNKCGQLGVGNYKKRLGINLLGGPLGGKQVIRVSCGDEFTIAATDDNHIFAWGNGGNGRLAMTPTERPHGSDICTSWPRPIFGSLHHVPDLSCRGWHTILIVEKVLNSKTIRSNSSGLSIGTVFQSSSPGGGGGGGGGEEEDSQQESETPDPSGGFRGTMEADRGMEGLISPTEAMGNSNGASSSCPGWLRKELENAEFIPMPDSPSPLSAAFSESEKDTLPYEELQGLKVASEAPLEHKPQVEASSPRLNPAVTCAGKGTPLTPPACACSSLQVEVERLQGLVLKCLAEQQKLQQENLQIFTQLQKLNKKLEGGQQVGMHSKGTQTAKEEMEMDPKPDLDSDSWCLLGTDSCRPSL

[23] = molecular target: Mitogen-activated protein kinase 11 (Homo sapiens) (UniProt Q15759); experiment: Inhibition of P38-beta (unknown origin) at 1 uM by mobility shift microfluidics platform based assay relative to control
Chain of Mitogen-activated protein kinase 11 (Homo sapiens) (Q15759 whole entry): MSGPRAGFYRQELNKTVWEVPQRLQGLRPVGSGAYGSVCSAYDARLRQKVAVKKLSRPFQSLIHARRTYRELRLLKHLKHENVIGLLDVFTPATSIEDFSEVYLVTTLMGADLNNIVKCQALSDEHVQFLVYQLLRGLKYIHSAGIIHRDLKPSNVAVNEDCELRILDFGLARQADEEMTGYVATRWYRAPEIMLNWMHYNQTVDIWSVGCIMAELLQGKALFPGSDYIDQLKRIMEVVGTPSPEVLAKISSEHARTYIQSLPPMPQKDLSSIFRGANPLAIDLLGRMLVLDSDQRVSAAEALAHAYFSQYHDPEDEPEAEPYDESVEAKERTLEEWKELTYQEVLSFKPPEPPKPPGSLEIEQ

[24] = molecular target: Serine/threonine-protein kinase PAK 1 (Homo sapiens) (UniProt Q13153); experiment: Inhibition of PAK1 (unknown origin) at 1 uM by mobility shift microfluidics platform based assay relative to control
[25] = molecular target: Phosphatidylinositol 4,5-bisphosphate 3-kinase catalytic subunit alpha isoform (Homo sapiens) (UniProt P42336); experiment: Inhibition of PI3K-alpha (unknown origin) at 1 uM by mobility shift microfluidics platform based assay relative to control
[26] = molecular target: Serine/threonine-protein kinase N2 (Homo sapiens) (UniProt Q16513); experiment: Inhibition of PKN2 (unknown origin) at 1 uM by mobility shift microfluidics platform based assay relative to control
[27] = molecular target: Sphingosine kinase 1 (Homo sapiens) (UniProt Q9NYA1); experiment: Inhibition of SPHK1 (unknown origin) at 1 uM by mobility shift microfluidics platform based assay relative to control
[28] = molecular target: Proto-oncogene tyrosine-protein kinase Src (Homo sapiens) (UniProt P12931); experiment: Inhibition of SRC (unknown origin) at 1 uM by mobility shift microfluidics platform based assay relative to control
Chain of Proto-oncogene tyrosine-protein kinase Src (Homo sapiens) (P12931 2-536 limits assumed): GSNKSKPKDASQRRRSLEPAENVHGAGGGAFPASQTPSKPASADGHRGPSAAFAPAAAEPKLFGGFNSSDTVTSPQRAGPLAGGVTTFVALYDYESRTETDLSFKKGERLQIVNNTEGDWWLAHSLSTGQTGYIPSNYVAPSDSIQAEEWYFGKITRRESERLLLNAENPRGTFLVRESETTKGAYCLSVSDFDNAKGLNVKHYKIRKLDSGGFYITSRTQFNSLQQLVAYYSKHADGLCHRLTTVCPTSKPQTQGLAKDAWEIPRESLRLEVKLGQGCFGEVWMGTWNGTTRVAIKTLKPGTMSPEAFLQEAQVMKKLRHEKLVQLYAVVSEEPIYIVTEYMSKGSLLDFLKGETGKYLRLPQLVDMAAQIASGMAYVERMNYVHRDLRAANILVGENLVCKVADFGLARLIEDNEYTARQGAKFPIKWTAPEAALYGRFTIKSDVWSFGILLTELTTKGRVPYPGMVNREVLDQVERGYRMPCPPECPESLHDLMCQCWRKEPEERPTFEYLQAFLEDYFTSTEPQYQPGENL

[29] = molecular target: SRSF protein kinase 1 (Homo sapiens) (UniProt Q96SB4); experiment: Inhibition of SRPK1 (unknown origin) at 1 uM by mobility shift microfluidics platform based assay relative to control
[30] = molecular target: Angiopoietin-1 receptor (Homo sapiens) (UniProt Q02763); experiment: Inhibition of TIE2 (unknown origin) at 1 uM by mobility shift microfluidics platform based assay relative to control
[31] = molecular target: BDNF/NT-3 growth factors receptor (Homo sapiens) (UniProt Q16620); experiment: Inhibition of TRKB (unknown origin) at 1 uM by mobility shift microfluidics platform based assay relative to control
[32] = molecular target: Testis-specific serine/threonine-protein kinase 1 (Homo sapiens) (UniProt Q9BXA7); experiment: Inhibition of TSSK1 (unknown origin) at 1 uM by mobility shift microfluidics platform based assay relative to control
[33] = molecular target: Non-receptor tyrosine-protein kinase TYK2 (Homo sapiens) (UniProt P29597); experiment: Inhibition of TYK2 (unknown origin) at 1 uM by mobility shift microfluidics platform based assay relative to control
Chain of Non-receptor tyrosine-protein kinase TYK2 (Homo sapiens) (P29597 whole entry): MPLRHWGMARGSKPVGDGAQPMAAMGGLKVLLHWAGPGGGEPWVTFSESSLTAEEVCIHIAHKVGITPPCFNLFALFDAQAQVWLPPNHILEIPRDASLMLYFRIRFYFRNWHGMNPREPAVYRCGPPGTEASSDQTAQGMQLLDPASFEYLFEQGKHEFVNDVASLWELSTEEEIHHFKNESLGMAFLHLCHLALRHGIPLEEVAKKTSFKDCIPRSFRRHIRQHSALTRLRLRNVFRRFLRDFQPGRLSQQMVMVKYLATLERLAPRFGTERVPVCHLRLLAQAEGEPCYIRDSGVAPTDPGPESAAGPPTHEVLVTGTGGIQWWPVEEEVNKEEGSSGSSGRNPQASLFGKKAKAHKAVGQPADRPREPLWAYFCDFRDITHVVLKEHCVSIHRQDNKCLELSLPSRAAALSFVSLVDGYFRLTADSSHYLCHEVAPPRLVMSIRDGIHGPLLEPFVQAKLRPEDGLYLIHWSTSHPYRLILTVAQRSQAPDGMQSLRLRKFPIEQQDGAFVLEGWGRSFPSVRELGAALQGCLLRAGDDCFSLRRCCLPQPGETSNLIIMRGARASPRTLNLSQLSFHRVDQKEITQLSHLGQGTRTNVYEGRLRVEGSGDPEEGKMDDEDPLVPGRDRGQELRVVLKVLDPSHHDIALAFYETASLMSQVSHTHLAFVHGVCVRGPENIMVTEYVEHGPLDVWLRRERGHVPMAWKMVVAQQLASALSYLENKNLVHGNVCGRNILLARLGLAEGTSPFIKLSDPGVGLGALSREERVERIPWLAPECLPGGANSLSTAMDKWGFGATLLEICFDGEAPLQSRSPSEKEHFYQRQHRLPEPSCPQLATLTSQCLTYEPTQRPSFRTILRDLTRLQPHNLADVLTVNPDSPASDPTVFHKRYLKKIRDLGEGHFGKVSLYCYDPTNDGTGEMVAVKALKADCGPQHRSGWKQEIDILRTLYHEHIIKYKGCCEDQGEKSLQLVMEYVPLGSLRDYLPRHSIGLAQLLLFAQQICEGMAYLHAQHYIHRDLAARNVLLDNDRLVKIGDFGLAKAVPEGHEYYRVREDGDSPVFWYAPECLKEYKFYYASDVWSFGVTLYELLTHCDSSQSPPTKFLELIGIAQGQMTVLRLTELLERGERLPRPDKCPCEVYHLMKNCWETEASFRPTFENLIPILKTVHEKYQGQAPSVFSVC

Row | SMILES | IC50 [1] [nM] | Papp A→B [2] [×10⁻⁶ cm/s] | inhibition [3] [%] | inhibition [4] [%] | inhibition [5] [%] | inhibition [6] [%] | inhibition [7] [%] | inhibition [8] [%] | inhibition [9] [%] | inhibition [10] [%] | inhibition [11] [%] | inhibition [12] [%] | inhibition [13] [%] | inhibition [14] [%] | inhibition [15] [%] | inhibition [16] [%] | inhibition [17] [%] | inhibition [18] [%] | inhibition [19] [%] | inhibition [20] [%] | further results
1 | CC(C)n1nc(C#Cc2cccc(NC(=O)c3cccc(C(F)(F)F)c3)c2)c2c(N)ncnc21 | 4 | 0.5 | 0 | 6 | 33 | -10 | 10 | 9 | 5 | 0 | 11 | 21 | 98 | 99 | 99 | 97 | 99 | -4 | 13 | 9 | inhibition [21]: -1%; inhibition [22]: 2%; inhibition [23]: 23%; inhibition [24]: 0%; inhibition [25]: 36%; inhibition [26]: 3%; inhibition [27]: 2%; inhibition [28]: 100%; inhibition [29]: 1%; inhibition [30]: 96%; inhibition [31]: 43%; inhibition [32]: 0%; inhibition [33]: 31%
2 | CC(C)n1nc(C#Cc2cccc3cc(-c4cccc(C(F)(F)F)c4)ncc23)c2c(N)ncnc21 | 65 | 0.8 | -10 | 1 | -2 | 0 | 2 | -5 | -1 | 1 | -3 | 0 | 91 | 89 | 87 | 59 | 95 | -1 | -8 | 0 | inhibition [21]: 0%; inhibition [22]: -1%; inhibition [23]: 3%; inhibition [24]: -1%; inhibition [25]: -8%; inhibition [26]: 8%; inhibition [27]: 4%; inhibition [28]: 80%; inhibition [29]: 2%; inhibition [30]: 61%; inhibition [31]: 13%; inhibition [32]: -1%; inhibition [33]: 2%
